Here are results for 33 compounds from ChEMBL document CHEMBL1138018, “Discovery and SAR of 2-aminothiazole inhibitors of cyclin-dependent kinase 5/p25 as a potential treatment for Alzheimer's disease” (Bioorg Med Chem Lett, 2004).

By IC50 is commonly meant the midpoint of a concentration-inhibition curve. The low end stands for greater potency in that assay, the high end for weaker potency in that assay.

For test [1], the target named is T1, Cyclin-dependent kinase 2/cyclin E1 (Homo sapiens, UniProt P24941). In words: Concentration required for inhibition of cyclin dependant kinase 2-cyclin E was measured by scintillation proximity assay. In kind it is protein-complex assay. A digest of the protocol:
(§1)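 Kinase activity was read by scintillation proximity assay against cdk5/p25 and cdk2/cyclin E, with the same final ATP concentration in both assays. ATP Km was measured separately for each enzyme. Each IC50 came from a six-point dose–response curve run in triplicate.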
For orientation: Scintillation proximity formats need no separation of bound from free tracer.

Test [2] deals with Cyclin-dependent kinase 5 (Homo sapiens, UniProt Q00535). Kind of test: Concentration required for inhibition of cyclin-dependent kinase 5 was measured by scintillation proximity assay. An outline of the steps: as §1
Sequence of Cyclin-dependent kinase 5 (Q00535 whole entry): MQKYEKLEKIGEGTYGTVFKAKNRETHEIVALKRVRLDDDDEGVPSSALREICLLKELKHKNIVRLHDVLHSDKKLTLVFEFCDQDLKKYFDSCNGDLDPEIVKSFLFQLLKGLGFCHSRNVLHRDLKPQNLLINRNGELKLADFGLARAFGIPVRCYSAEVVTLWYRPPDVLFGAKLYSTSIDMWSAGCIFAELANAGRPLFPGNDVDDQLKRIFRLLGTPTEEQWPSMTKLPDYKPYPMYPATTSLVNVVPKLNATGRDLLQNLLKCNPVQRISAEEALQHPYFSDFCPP
Test [3] is described as follows: Ratio of inhibition of cyclin dependant kinase 2-cyclin E to that of cyclin-dependent kinase 5. A digest of the protocol:
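Selectivity is the cdk2/cyclin E IC50 divided by the cdk5/p25 IC50 (k2/k5). Both IC50s came from six-point triplicate dose–response curves in scintillation proximity assays run at the same final ATP concentration.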

The target in test [4] is T1, Cyclin-dependent kinase 2/cyclin E1. In words: Concentration required for 50% inhibition of cyclin dependant kinase 2-cyclin E was measured by scintillation proximity assay. It counts as protein-complex assay. A digest of the protocol: as §1

With `O=C(Cc1ccc2[nH]cnc2c1)Nc1ncc(C2CCC2)s1`, the IC50 in test [1] is 33 nM; in test [2], 7 nM. In test [3], the Ratio amounted to 4.7.

As for `O=C(Cc1ccccc1)Nc1ncc(-c2ccccc2)s1`, the results for the IC50 in test [1] and in test [2] were 2000 nM and 1570 nM, respectively. For the same compound, the Ratio in test [3] was determined as 1.3.

Consider `O=C(Cc1c[nH]c2ccccc12)Nc1ncc(C2CCC2)s1`, for which the IC50 in test [1] was found to be 40 nM; in test [2], 16 nM. For the same compound, the Ratio in test [3] was 2.5.

On to `O=C(Cc1ccccc1)Nc1ncc(C2=CCCC2)s1`, for which the results for the IC50 in test [1] and in test [2] were 6510 nM and 6530 nM, respectively. Further, in test [3], the Ratio turned out to be 1.

Regarding `O=C(Cc1cccc2cnccc12)Nc1ncc(C2CCC2)s1`, the values for the IC50 in test [1] and in test [2] were 70 nM and 13 nM, respectively. Further, the Ratio in test [3] was 5.4.

`O=C(Cc1ccccc1)Nc1ncc(Br)s1`: the IC50 is 480 nM in test [1] and 900 nM in test [2]. In test [3], the Ratio is 0.5.

Turning to `O=C(Nc1ncc(C2CCC2)s1)Nc1cccc2c[nH]nc12`, the IC50 worked out at 650 nM in test [1] and 190 nM in test [2]. Further, the Ratio in test [3] came to 3.4.

With `Cc1nc2ccc(CC(=O)Nc3ncc(C4CCC4)s3)cc2s1`, the figures for the IC50 in test [1] and in test [2] were 16 nM and 12 nM, respectively. In addition, in test [3], the Ratio was determined as 1.3.

For `CC(C)c1cnc(NC(=O)Oc2ccccc2)s1`, the values for the IC50 in test [4] and in test [2] were 980 nM and 1600 nM, respectively. The Ratio in test [3] amounted to 0.6.

With `O=C(Nc1ccccc1)Nc1ncc(C2CCC2)s1`, the IC50 in test [1] worked out at 290 nM; in test [2], 183 nM. Moreover, the Ratio in test [3] is 1.6.

In the case of `O=C(Cc1ccccc1)Nc1ncc(C2CCC2)s1`, the values for the IC50 in test [1] and in test [2] were 74 nM and 25 nM, respectively. In addition, the Ratio in test [3] worked out at 3.

For the compound `O=C(Cc1ccccc1)Nc1ncc(C2CCCC2)s1`, the values for the IC50 in test [1] and in test [2] were 155 nM and 64 nM, respectively. Further, the Ratio in test [3] worked out at 2.4.

Turning to `O=C(Cn1ccc2ccccc21)Nc1ncc(C2CCC2)s1`, the IC50 worked out at 100 nM in test [1] and 48 nM in test [2]. Further, the Ratio in test [3] was 2.1.

`O=C(Nc1ncc(C2CCC2)s1)Nc1cccc2cnccc12`: the IC50 stood at 96 nM in test [1] and 8 nM in test [2]. Also, in test [3], the Ratio stood at 12.

As to `CC(C)c1cnc(NC(=O)C(=O)c2ccccc2)s1`, the IC50 in test [4] was found to be 9770 nM; in test [2], 4580 nM. In test [3], the Ratio is 2.1.

Consider `CC(C)C(=O)Nc1ncc(C(C)C)s1`, for which the IC50 was determined as 318 nM in test [1] and 321 nM in test [2]. The Ratio in test [3] was 1.

For `O=C(Nc1ncc(C2CCC2)s1)Nc1cccc2nn[nH]c12`, the IC50 in test [1] is 106 nM; in test [2], 41 nM.

In the case of `O=C(Nc1ccc2cnccc2c1)Nc1ncc(C2CCC2)s1`, the IC50 was 176 nM in test [1] and 44 nM in test [2]. In test [3], the Ratio stood at 4.

`Cc1cc2ncn(CC(=O)Nc3ncc(C4CCC4)s3)c2cc1C`: the IC50 in test [1] amounted to 26 nM; in test [2] it was 13 nM. The Ratio in test [3] came out at 2.2.

On to `O=C(Cc1ccc2ncccc2c1)Nc1ncc(C2CCC2)s1`, for which the IC50 in test [1] came to 26 nM; in test [2], 10 nM. In addition, in test [3], the Ratio stood at 2.6.

On to `CCCCCc1cnc(NC(=O)Cc2ccccc2)s1`, for which the results for the IC50 in test [1] and in test [2] were 4120 nM and 3270 nM, respectively. For the same compound, in test [3], the Ratio was found to be 1.2.

Regarding `CC(C)c1cnc(NC(=O)Nc2ccccc2)s1`, the IC50 is 265 nM in test [4] and 102 nM in test [2]. The Ratio in test [3] was found to be 2.6.

In the case of `CC(C)c1cnc(NC(=O)Cc2ccccc2)s1`, the figures for the IC50 in test [4] and in test [2] were 98 nM and 64 nM, respectively. For the same compound, the Ratio in test [3] is 1.5.

Turning to `CSc1cnc(NC(=O)Cc2ccccc2)s1`, the IC50 was found to be 105 nM in test [1] and 91 nM in test [2]. In test [3], the Ratio came to 1.2.

As for `O=C(Nc1ncc(C2CCC2)s1)Nc1cccc2[nH]nnc12`, the Ratio in test [3] turned out to be 2.6.

For the compound `CC(=O)c1cnc(NC(=O)Cc2ccccc2)s1`, the IC50 in test [1] stood at 4600 nM; in test [2], 7670 nM. Further, in test [3], the Ratio amounted to 0.6.

Regarding `CN(C)c1cnc(NC(=O)Cc2ccccc2)s1`, the IC50 in test [1] was 4810 nM; in test [2], 3990 nM. In test [3], the Ratio came to 1.2.

Take `O=C(Cc1ccccc1)Nc1ncc(C2CCCCC2)s1`: the IC50 turned out to be 997 nM in test [1] and 390 nM in test [2]. Besides, the Ratio in test [3] stood at 2.6.

For `O=C(Nc1ccc2ncccc2c1)Nc1ncc(C2CCC2)s1`, the results for the IC50 in test [1] and in test [2] were 167 nM and 44 nM, respectively. Also, in test [3], the Ratio was determined as 3.8.

Regarding `CCc1cnc(NC(=O)Cc2ccccc2)s1`, the IC50 in test [4] was 412 nM; in test [2] it was 621 nM. Further, in test [3], the Ratio was 0.7.

With `CC(C)c1cnc(NC(=O)c2ccccc2)s1`, the IC50 is 1020 nM in test [4] and 1150 nM in test [2]. Moreover, in test [3], the Ratio came out at 0.9.

For the compound `O=C(Nc1ncc(C2CCC2)s1)Nc1cccc2ccncc12`, the IC50 in test [1] is 55 nM; in test [2], 5 nM. Moreover, in test [3], the Ratio amounted to 11.

Turning to `O=C(Nc1ncc(C2CCC2)s1)Nc1cccc2ncccc12`, the figures for the IC50 in test [1] and in test [2] were 43 nM and 13 nM, respectively. In test [3], the Ratio was 3.3.
